In ChEMBL document CHEMBL1269010, “Phenolic bis-styrylbenzenes as β-amyloid binding ligands and free radical scavengers” (J Med Chem, 2010):
Calls of active or inactive are those of the source. The calls are words filed in the database; no cut-off is given here.

Experiments:
[1] = system: Mus musculus; test: In vivo binding affinity to beta-amyloid plaque in PDAPP transgenic mouse hippocampus CA1 region at 50 mg/kg, ip after 48 hrs; type: functional, organism-based; set-up: dose 50 mg/kg
How it was run: (§1)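 Ten-month-old PDAPP mice given a single 50 mg/kg ip dose, vehicle 10% DMSO/PBS, with vehicle-only animals as control. Perfused with 4% PFA at 48 h; brain sections postfixed in 4% PFA for 5 min and mounted. CA1 and dentate gyrus plaques imaged by fluorescence microscopy at 10× and 40×.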

[2] = species: Mus musculus; test: Binding affinity to beta-amyloid plaque in APP/PS1 transgenic mouse brain assessed as signal-to-noise ratio after 30 mins by DAPI staining; type: tissue-based
How it was run: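 Eleven-month-old APP/PS1 mice (Tg2576 × PS1 M146L 6.1) perfusion-fixed with 4% paraformaldehyde; cryosections 10 μm, three per concentration. Stained 30 min with 50 μM compound in 9:1 PBS/EtOH, then washed in 75% EtOH, 95% EtOH and xylene. Imaged through a DAPI filter; S/N taken from five plaque versus five background regions across three plaques per section.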

[3] = Binding affinity to aggregated amyloid beta (1 to 40) by fluorescence titration analysis
[4] = system: Mus musculus; test: In vivo binding affinity to beta-amyloid plaque in PDAPP transgenic mouse hippocampus dentate gyrus region at 50 mg/kg, ip after 48 hrs; type: functional, organism-based; set-up: dose 50 mg/kg; how it was run: as §1
[5] = system: Mus musculus; test: In vivo binding affinity to beta-amyloid plaque in mouse hippocampus dentate gyrus region at 50 mg/kg, ip after 48 hrs; type: functional, organism-based; set-up: dose 50 mg/kg
[6] = system: Radical scavenging activity; test: Antioxidant activity assessed as DPPH radical scavenging activity by spectrophotometric analysis; type: functional
How it was run: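 DPPH (100 μM) in MeOH mixed with test compound from 0 nM to 5 mM; compounds came from ~15 mM DMSO stocks diluted in MeOH. Loss of absorbance at 517 nm read on a plate reader. Each concentration run in triplicate; IC50 taken from a sigmoidal dose-response fit.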

[7] = target: Amyloid-beta precursor protein (Homo sapiens) (UniProt P05067); test: Binding affinity to beta-amyloid plaque in normal human brain after 30 mins by fluorescence microscopy; type: tissue-based
How it was run: (§2)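 Frozen sections (10 μm) of human AD brain and age-matched control brain. Stained 30 min with 50 μM compound in 9:1 PBS/EtOH, washed in 75% EtOH, 95% EtOH and xylene, then fluorescence-imaged through a DAPI filter.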

[8] = target: Amyloid-beta precursor protein (Homo sapiens) (UniProt P05067); test: Binding affinity to beta-amyloid plaque in brain of patient with Alzheimer's disease after 30 mins by fluorescence microscopy; type: tissue-based; how it was run: as §2

Amyloid-beta precursor protein (Homo sapiens), sequence (P05067 whole entry): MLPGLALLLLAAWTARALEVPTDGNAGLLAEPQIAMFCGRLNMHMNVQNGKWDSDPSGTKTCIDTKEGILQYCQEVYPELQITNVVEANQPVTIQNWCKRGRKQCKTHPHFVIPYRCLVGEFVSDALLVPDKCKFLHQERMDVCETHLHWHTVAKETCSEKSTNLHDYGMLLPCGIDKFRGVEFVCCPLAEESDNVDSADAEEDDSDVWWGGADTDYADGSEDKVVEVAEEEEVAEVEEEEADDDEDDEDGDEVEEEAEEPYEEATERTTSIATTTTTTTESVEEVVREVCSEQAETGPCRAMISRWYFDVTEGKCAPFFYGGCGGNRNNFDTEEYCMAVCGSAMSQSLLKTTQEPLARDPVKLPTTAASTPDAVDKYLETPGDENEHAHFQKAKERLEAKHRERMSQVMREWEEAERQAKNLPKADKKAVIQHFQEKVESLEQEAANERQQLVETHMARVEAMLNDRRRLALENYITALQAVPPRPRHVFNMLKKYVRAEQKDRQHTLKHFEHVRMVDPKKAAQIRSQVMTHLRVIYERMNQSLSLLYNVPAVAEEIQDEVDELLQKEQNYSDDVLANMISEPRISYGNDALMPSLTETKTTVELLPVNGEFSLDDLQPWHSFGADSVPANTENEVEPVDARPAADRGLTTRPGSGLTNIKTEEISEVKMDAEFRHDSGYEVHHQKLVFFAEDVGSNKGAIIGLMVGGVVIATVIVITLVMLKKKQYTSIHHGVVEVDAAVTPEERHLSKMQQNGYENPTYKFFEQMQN

## Oc1ccc(/C=C/c2ccc(/C=C/c3ccc(O)cc3)cc2)cc1
[1]
  Activity: Active
[2]
  Ratio: 14
[3]
  Kd: 0.0095 µM
[4]
  Activity: Active
[5]
  Activity: inactive
[6]
  IC50: 3.1 µM
[7]
  Activity: inactive
[8]
  Activity: Active

## Oc1ccc(/C=C/c2ccc(/C=C/c3cccc(O)c3)cc2)cc1
[2]
  Ratio: 9
[3]
  Kd: 3.5 µM
[6]
  IC50: 3.5 µM

## O=c1c(O)c(-c2ccc(O)c(O)c2)oc2cc(O)cc(O)c12 [QUERCETIN]
[6]
  IC50: 1.3 µM

## Oc1cc(O)cc(/C=C/c2ccc(/C=C/c3cc(O)cc(O)c3)cc2)c1
[1]
  Activity: Active
[2]
  Ratio: 9.6
[3]
  Kd: 0.16 µM
[4]
  Activity: Active
[5]
  Activity: inactive
[6]
  IC50: 5.1 µM
[7]
  Activity: inactive
[8]
  Activity: Active

## Oc1ccc(/C=C/c2ccc(/C=C/c3cc(O)cc(O)c3)cc2)cc1
[2]
  Ratio: 3.8
[3]
  Kd: 0.19 µM
[6]
  IC50: 4.5 µM

## Oc1cccc(/C=C/c2ccc(/C=C/c3ccc(O)c(O)c3)cc2)c1
[2]
  Ratio: 5.6
[3]
  Kd: 0.2 µM
[6]
  IC50: 9.1 µM

## Oc1ccc(/C=C/c2ccc(/C=C/c3ccccc3)cc2)cc1
[2]
  Ratio: 8.1
[3]
  Kd: 0.16 µM
[6]
  IC50: 5.6 µM

## Oc1cccc(/C=C/c2ccc(/C=C/c3cccc(O)c3)cc2)c1
[1]
  Activity: Active
[2]
  Ratio: 9.6
[3]
  Kd: 0.0053 µM
[4]
  Activity: Active
[5]
  Activity: inactive
[6]
  IC50: > 100 µM
[7]
  Activity: inactive
[8]
  Activity: Active

## Oc1ccc(/C=C/c2cccc(/C=C/c3ccc(O)cc3)c2)cc1
[2]
  Ratio: 3.1
[3]
  Kd: 2.5 µM
[6]
  IC50: 3.4 µM

## Oc1ccc(/C=C/c2ccccc2/C=C/c2ccc(O)cc2)cc1
[2]
  Ratio: 5.1
[3]
  Kd: 6.3 µM
[6]
  IC50: 4 µM

## Oc1ccc(/C=C/c2cc(O)cc(O)c2)cc1 [RESVERATROL]
[6]
  IC50: 62 µM

## Oc1ccccc1/C=C/c1ccc(/C=C/c2ccccc2O)cc1
[2]
  Ratio: 11
[3]
  Kd: 0.8 µM
[6]
  IC50: 4 µM

## Oc1ccc(/C=C/c2ccc(/C=C/c3ccc(O)c(O)c3)cc2)cc1
[2]
  Ratio: 9.1
[3]
  Kd: 0.26 µM
[6]
  IC50: > 100 µM

## Oc1ccc(/C=C/c2ccc(O)cc2)cc1 [TRANS-4,4'-DIHYDROXYSTILBENE]
[2]
  Ratio: 5.2
[3]
  Kd: 9.2 µM
[6]
  IC50: 1.8 µM

## Oc1ccc(C#Cc2ccc(C#Cc3ccc(O)cc3)cc2)cc1
[2]
  Ratio: 5.9
[3]
  Kd: 0.054 µM
[6]
  IC50: 45 µM
